In ChEMBL document CHEMBL1132283, “Further studies on the Dmt-Tic pharmacophore: hydrophobic substituents at the C-terminus endow delta antagonists to manifest mu agonism or mu antagonism” (J Med Chem, 1999):
Where a SMILES comes first, the peptide text is derived from it. [ ]: non-standard residue; d: D form. The star is where a group is joined. Dmt = Cc1cc(O)cc(C)c1C[C@H](N)C(=O)O; Tic = O=C(O)[C@@H]1Cc2ccccc2CN1; NHtBu = CC(C)(C)N*; NHNH2 = NN*

Tests used:
[1] = species: Mus musculus; experiment: Antagonistic functional bioactivity against delta-receptor from mouse vas deferens(MVD).; settings: for Kb: read-out: pA2 (converted)
[2] = species: Cavia porcellus; experiment: Antagonistic functional bioactivity against […]-receptor from guinea pig ileum(GPI).; settings: for Kb: read-out: pA2 (converted)
[3] = molecular target: T1, Opioid receptors; mu & delta (Rattus norvegicus) (UniProt P33533+P33535); experiment: Antagonistic activity ratio (Ki of mu receptors compared to Ki of delta receptors).; assay type: functional
[4] = molecular target: T1, Opioid receptors; mu & delta (Rattus norvegicus); experiment: Agonist activity ratio (Ki of mu receptors compared to Ki of delta receptors).; assay type: functional
[5] = molecular target: Mu-type opioid receptor (Rattus norvegicus, UniProt P33535); experiment: Binding affinity at Opioid receptor mu 1 from rat brain synaptosomal preparations by [3H]DAGO displacement.
Procedure, shortened: (§1)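 Nonspecific binding was set with 2 μM unlabeled peptide, followed by GF/C filtration. Duplicates at 5–9 doses, ≥3 preparations; Ki by Cheng–Prusoff, mean ± SEM.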

[6] = molecular target: T2, Delta-type opioid receptor (Rattus norvegicus, UniProt P33533); experiment: Binding affinity at Opioid receptor delta 1 from rat brain synaptosomal preparations by [3H]N,N-(Me)2-Dmt-Tic-OH displacement.; procedure, shortened: as §1
[7] = molecular target: T2, Delta-type opioid receptor; experiment: Binding affinity at Opioid receptor delta 1 from rat brain synaptosomal preparations by H-Dmt-Tic-OH displacement.
[8] = species: Cavia porcellus; experiment: Antagonistic functional bioactivity against […]-receptor from guinea pig ileum(GPI)
[9] = species: Mus musculus; experiment: Antagonistic functional bioactivity against delta-receptor from mouse vas deferens(MVD); settings: for Kb: read-out: pA2 (converted)

T2 sequence (P33533 whole entry): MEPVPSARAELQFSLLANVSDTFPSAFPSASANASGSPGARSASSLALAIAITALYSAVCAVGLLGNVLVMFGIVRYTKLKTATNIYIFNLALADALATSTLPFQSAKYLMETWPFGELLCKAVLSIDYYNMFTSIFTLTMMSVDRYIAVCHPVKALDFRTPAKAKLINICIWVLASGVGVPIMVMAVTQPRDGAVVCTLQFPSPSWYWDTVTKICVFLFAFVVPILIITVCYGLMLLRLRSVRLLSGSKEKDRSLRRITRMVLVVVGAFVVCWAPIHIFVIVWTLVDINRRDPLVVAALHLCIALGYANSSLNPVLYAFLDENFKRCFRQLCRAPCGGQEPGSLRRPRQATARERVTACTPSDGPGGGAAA
T1 sequence (P33533 whole entry, looked up): as the sequence (P33533 whole entry) above
T1 sequence (P33535 whole entry, looked up): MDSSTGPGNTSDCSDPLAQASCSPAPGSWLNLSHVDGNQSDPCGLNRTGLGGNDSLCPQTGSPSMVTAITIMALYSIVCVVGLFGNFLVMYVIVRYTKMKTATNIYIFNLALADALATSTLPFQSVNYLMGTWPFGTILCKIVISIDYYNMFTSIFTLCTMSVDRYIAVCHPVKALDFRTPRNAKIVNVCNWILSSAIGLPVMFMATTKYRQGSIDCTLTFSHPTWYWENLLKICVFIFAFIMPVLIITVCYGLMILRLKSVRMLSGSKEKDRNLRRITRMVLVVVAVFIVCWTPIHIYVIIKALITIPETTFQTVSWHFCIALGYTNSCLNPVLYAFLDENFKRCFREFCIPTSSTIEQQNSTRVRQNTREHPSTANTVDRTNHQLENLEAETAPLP
Chain of Mu-type opioid receptor (P33535 whole entry): as the sequence (P33535 whole entry, looked up) above

Row | SMILES | Ke [1] | Kb [1] | EC50 [2] | Ke [2] | Kb [2] | Ratio [3] | Ratio [4] | Ki [5] | Ki [6] | Ki [7] | EC50 [8] | Ke [9] | Kb [9] | EC50 [1]
1 | Cc1cc(O)cc(C)c1C[C@@H](C(=O)N1Cc2ccccc2C[C@H]1C(=O)NC(C)(C)C)N(C)C | 14.1 nM | 14.1 nM | > 10000 nM | 0.3 nM | 302 nM | – | – | – | – | – | – | – | – | –
2 | CNC(=O)[C@@H]1Cc2ccccc2CN1C(=O)[C@H](Cc1c(C)cc(O)cc1C)N(C)C | 0.41 nM | 0.407 nM | > 10000 nM | 0.39 nM | 389 nM | 1270 | 669 | – | – | – | – | – | – | –
3 | Cc1cc(O)cc(C)c1CC(CN)C(=O)N1Cc2ccccc2C[C@H]1C(=O)O (stereo not given in full) | – | – | – | – | – | 4 | 155 | – | – | – | – | – | – | –
4 | COC(=O)[C@H](C)NC(=O)[C@@H]1Cc2ccccc2CN1C(=O)[C@@H](N)Cc1c(C)cc(O)cc1C (H-[Dmt]-[Tic]-Ala-OMe) | – | – | – | – | – | 83 | 48 | – | – | – | – | – | – | –
5 | Cc1cc(O)cc(C)c1C[C@H](N)C(=O)N1Cc2ccccc2C[C@H]1C(=O)N[C@@H](C)C(=O)NC12C[C@H]3C[C@@H](C1)C[C@@H](C2)C3 | 0.51 nM | 0.513 nM | 1000 nM | – | – | – | – | 2.52 nM | 0.073 nM | 0.04 nM | – | – | – | –
6 | Cc1cc(O)cc(C)c1C[C@@H](C(=O)N1Cc2ccccc2C[C@H]1C(=O)O)n1cccc1 | – | – | – | – | – | 562 | 338 | – | – | – | > 10 µM | 408 nM | 407 nM | –
7 | Cc1cc(O)cc(C)c1C[C@H](N)C(=O)N1Cc2ccccc2C[C@H]1C(=O)NN (H-[Dmt]-[Tic]-NHNH2) | – | – | – | – | – | 2 | 86 | – | – | – | – | – | – | –
8 | CNC(=O)[C@@H]1Cc2ccccc2CN1C(=O)[C@@H](N)Cc1c(C)cc(O)cc1C (H-[Dmt]-[Tic]-NHMe) | >10000 nM | – | > 10000 nM | 1.15 nM | 1150 nM | – | – | – | – | – | – | – | – | 21200 nM
9 | COC(=O)[C@@H]1Cc2ccccc2CN1C(=O)[C@@H](N)Cc1c(C)cc(O)cc1C (H-[Dmt]-[Tic]-OMe) | – | – | – | – | – | 0.8 | 44 | – | – | – | – | – | – | –
10 | Cc1cc(O)cc(C)c1C[C@H](N)C(=O)N1Cc2ccccc2C[C@H]1C(=O)NC12C[C@H]3C[C@@H](C1)C[C@@H](C2)C3 | >10000 nM | – | 36 nM | – | – | 0.8 | 3 | 0.76 nM | 0.26 nM | 1.01 nM | – | – | – | 870 nM
11 | CNC(=O)[C@H](C)NC(=O)[C@@H]1Cc2ccccc2CN1C(=O)[C@@H](N)Cc1c(C)cc(O)cc1C (H-[Dmt]-[Tic]-Ala-NHMe) | – | – | 290 nM | – | – | 47 | 100 | – | – | – | – | – | – | 1290 nM
12 | Cc1cc(O)cc(C)c1C[C@@H](C(=O)N1Cc2ccccc2C[C@@H]1C(=O)NC12C[C@H]3C[C@@H](C1)C[C@@H](C2)C3)N(C)C | 128 nM | 123 nM | 4480 nM | – | – | 0.42 | 0.36 | 50.5 nM | 140 nM | 120 nM | – | – | – | –
13 | Cc1cc(O)cc(C)c1C[C@@H](C(=O)N1Cc2ccccc2C[C@H]1C(=O)NC12C[C@H]3C[C@@H](C1)C[C@@H](C2)C3)N(C)C | 0.87 nM | 0.871 nM | 16 nM | – | – | 9 | 7 | 1.12 nM | 0.16 nM | 0.12 nM | – | – | – | –
14 | Cc1cc(O)cc(C)c1C[C@H](N)C(=O)N1Cc2ccccc2C[C@H]1C(=O)NC(C)(C)C (H-[Dmt]-[Tic]-NHtBu) | 1.74 nM | 5.75 nM | 1040 nM | – | – | 6 | 14 | – | – | – | – | – | – | –
15 | Cc1cc(O)cc(C)c1C[C@H](N)C(=O)N1Cc2ccccc2C[C@@H]1C(=O)NC12C[C@H]3C[C@@H](C1)C[C@@H](C2)C3 | >10000 nM | – | 1680 nM | – | – | 0.004 | 0.01 | 0.26 nM | 24.5 nM | 70.3 nM | – | – | – | –
16 | Cc1cc(O)cc(C)c1C[C@@H](C(=O)N1Cc2ccccc2C[C@H]1C(=O)O)N1CCCC1 | 121 nM | 126 nM | > 10000 nM | – | – | 573 | 502 | – | – | – | – | – | – | –
17 | Cc1cc(O)cc(C)c1C[C@H](N)C(=O)N1Cc2ccccc2C[C@H]1C(=O)Nc1nn[nH]n1 | – | – | – | – | – | 4 | 53 | – | – | – | 8.2 µM | 36.3 nM | 36.3 nM | –
18 | Cc1cc(O)cc(C)c1C[C@H](N)C(=O)N1Cc2ccccc2C[C@H]1CC(=O)O | 1.41 nM | 1.58 nM | > 10000 nM | – | – | – | – | – | – | – | – | – | – | –
19 | Cc1cc(O)cc(C)c1C[C@H](N)C(=O)N1Cc2ccccc2C[C@H]1C(=O)N[C@@H](C)C(=O)NC(C)(C)C (H-[Dmt]-[Tic]-Ala-NHtBu) | 0.69 nM | 0.692 nM | > 10000 nM | – | 174 nM | 48 | 61 | – | – | – | – | – | – | –
20 | Cc1cc(O)cc(C)c1C[C@@H](C(=O)N1Cc2ccccc2C[C@H]1C(=O)O)N1CCCCC1 | 49 nM | 49 nM | > 10000 nM | – | – | 2760 | 1730 | – | – | – | – | – | – | –
